Structures are written as SMILES. Active and inactive are the calls of the source. No cut-off for these calls is given here.

Consider five molecules from ChEMBL document CHEMBL1155251, “Efficient synthesis of the first betulonic acid-acetylene hybrids and their hepatoprotective and anti-inflammatory activity” (2009).

Experiment [1] has as its system Mus musculus. In words: Hepatoprotective activity against CCL4-induced hepatitis in mouse assessed as alkaline phosphatase level at 50 mg/kg, po administered 1 hr prior to CCL4 challenge (reference value: 18.27+/- 1.42 ucat/L). The experiment is classed as functional. A digest of the protocol: (§1)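 Outbred male mice (22–25 g). Acute hepatitis induced by single oral 25% CCl4 in sunflower oil. Compounds given orally as water–Tween-80 suspension 1 h before induction; controls got vehicle. At least ten animals per group. Next day, serum ALP, ALT and AST measured with standard kits; TBARS measured by an established procedure.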

Experiment [2] relates to Mus musculus. In words: Hepatoprotective activity against CCL4-induced hepatitis in mouse assessed as […] level at 50 mg/kg, po administered 1 hr prior to CCL4 challenge (reference value: 5.04+/- 0.72 ucat/L). The experiment is classed as functional. In outline: as §1
The test system of experiment [3] is Mus musculus. Description: Hepatoprotective activity against CCL4-induced hepatitis in mouse assessed as aspartate amino transferase level at 50 mg/kg, po administered 1 hr prior to CCL4 challenge (reference value: 5.23+/- 0.76 ucat/L). The experiment is classed as functional. In outline: as §1
For experiment [4], the system named is Mus musculus. In words: Hepatoprotective activity against CCL4-induced hepatitis in mouse assessed as thiobarbiturate relative substance level at 50 mg/kg, po administered 1 hr prior to CCL4 challenge (reference value: 1.63+/- 0.24 ucat/L). The experiment is classed as functional. A digest of the protocol:
as §1

In experiment [5] the test system is Mus musculus. In words: Antiinflammatory activity against carrageenan-induced paw edema in mouse assessed as decrease in index of hind paw edema at 20 mg/kg, po administered 1 hr prior to carrageenan challenge. The experiment is classed as functional, organism-based. Details: dose 20 mg/kg. A digest of the protocol: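 Outbred male mice (22–25 g), ad libitum food/water. Dosed orally at 20 mg/kg as aqueous-Tween suspension 1 h before carrageenan; controls got water–Tween. Killed by cervical dislocation 5 h after phlogogen; hind paws cut at ankle and weighed. Edema index = (treated − untreated paw weight)/untreated paw weight.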
For orientation: Carrageenan injected into the paw causes an acute inflammation.

In experiment [6] the test system is Mus musculus. Description: Hepatoprotective activity against CCL4-induced hepatitis in mouse assessed as alkaline phosphatase level at 20 mg/kg, po administered 1 hr prior to CCL4 challenge (reference value: 18.27+/- 1.42 ucat/L). The experiment is classed as functional. In outline:
as §1

For experiment [7], the system named is Mus musculus. In words: Hepatoprotective activity against CCL4-induced hepatitis in mouse assessed as […] level at 20 mg/kg, po administered 1 hr prior to CCL4 challenge (reference value: 5.04+/- 0.72 ucat/L). The experiment is classed as functional. A digest of the protocol:
as §1

Experiment [8] has as its system Mus musculus. Description: Hepatoprotective activity against CCL4-induced hepatitis in mouse assessed as aspartate amino transferase level at 20 mg/kg, po administered 1 hr prior to CCL4 challenge (reference value: 5.23+/- 0.76 ucat/L). The experiment is classed as functional. A digest of the protocol: as §1
Experiment [9] has as its system Mus musculus. In words: Hepatoprotective activity against CCL4-induced hepatitis in mouse assessed as thiobarbiturate relative substance level at 20 mg/kg, po administered 1 hr prior to CCL4 challenge (reference value: 1.63+/- 0.24 ucat/L). The experiment is classed as functional. A digest of the protocol:
as §1

The test system of experiment [10] is Mus musculus. Description: Hepatoprotective activity against CCL4-induced hepatitis in mouse assessed as alkaline phosphatase level at 100 mg/kg, po administered 1 hr prior to CCL4 challenge (reference value: 18.27+/- 1.42 ucat/L). The experiment is classed as functional. In outline: as §1
Experiment [11] deals with Mus musculus. In words: Hepatoprotective activity against CCL4-induced hepatitis in mouse assessed as […] level at 100 mg/kg, po administered 1 hr prior to CCL4 challenge (reference value: 5.04+/- 0.72 ucat/L). The experiment is classed as functional. A digest of the protocol:
as §1

The subject of experiment [12] is Mus musculus. Description: Hepatoprotective activity against CCL4-induced hepatitis in mouse assessed as aspartate amino transferase level at 100 mg/kg, po administered 1 hr prior to CCL4 challenge (reference value: 5.23+/- 0.76 ucat/L). The experiment is classed as functional. In outline:
as §1

The subject of experiment [13] is Mus musculus. In words: Hepatoprotective activity against CCL4-induced hepatitis in mouse assessed as thiobarbiturate relative substance level at 100 mg/kg, po administered 1 hr prior to CCL4 challenge (reference value: 1.63+/- 0.24 ucat/L). The experiment is classed as functional. In outline:
as §1

As for `C=C(C)[C@@H]1CC[C@]2(C(=O)Nc3ccc(C#CCN4CCCCC4)cc3)CC[C@]3(C)[C@H](CC[C@@H]4[C@@]5(C)CCC(=O)C(C)(C)[C@@H]5CC[C@]43C)[C@@H]12`, the Activity was 12.8 ucat/L in the experiment on Mus musculus [1], 3.08 ucat/L in the experiment on Mus musculus [2], 3.25 ucat/L in the experiment on Mus musculus [3] and 1.06 µmol/L in the experiment with Mus musculus [4]. The outcome with Mus musculus [5] was Active.

In the case of `C=C(C)[C@@H]1CC[C@]2(C(=O)Nc3ccc(C#CCN4CCOCC4)cc3)CC[C@]3(C)[C@H](CC[C@@H]4[C@@]5(C)CCC(=O)C(C)(C)[C@@H]5CC[C@]43C)[C@@H]12`, the Activity in the experiment on Mus musculus [1] was found to be 14.28 ucat/L; in the experiment with Mus musculus [2] it was 3.48 ucat/L; in the experiment with Mus musculus [3] it was 5.25 ucat/L; in the experiment on Mus musculus [4], 3.21 µmol/L. For the same molecule, in the experiment with Mus musculus [5], the outcome was Active.

For `COc1ccc2c(c1)c(CC(=O)O)c(C)n2C(=O)c1ccc(Cl)cc1`, in the experiment with Mus musculus [5], the outcome was Active.

Turning to `C=C(C)[C@@H]1CC[C@]2(C(=O)Nc3ccc(I)cc3)CC[C@]3(C)[C@H](CC[C@@H]4[C@@]5(C)CCC(=O)C(C)(C)[C@@H]5CC[C@]43C)[C@@H]12`, the Activity in the experiment with Mus musculus [6] stood at 10.27 ucat/L; with Mus musculus [7], 2.75 ucat/L; with Mus musculus [8] it was 3.09 ucat/L; with Mus musculus [9], 2.03 µmol/L. For the same molecule, the outcome in the experiment with Mus musculus [5] was inactive.

`O=C1c2c(O)cc(O)cc2O[C@H](c2ccc(O)c(O)c2)[C@H]1O` [(+)-TAXIFOLIN]: the Activity in the experiment with Mus musculus [10] was determined as 11.31 ucat/L; in the experiment with Mus musculus [11] it was 3.63 ucat/L; in the experiment with Mus musculus [12] it was 3.88 ucat/L; with Mus musculus [13], 1.42 µmol/L.
